# GPR7 antagonist – antagonists of human GPR7 (neuropeptides B/W receptor 1). inhibition, % at 4.4 µM. hit rate 1.1% among 290,000. P48145. GPR7-expressing cells, fluorescence antagonist assay; in the data active = inhibition above about 16%, passing the limit was not always enough;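 note: cells stimulated with the agonist NPW; 0% = agonist with vehicle and 100% = vehicle without agonist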
# Target sequence (P48145 whole entry, looked up): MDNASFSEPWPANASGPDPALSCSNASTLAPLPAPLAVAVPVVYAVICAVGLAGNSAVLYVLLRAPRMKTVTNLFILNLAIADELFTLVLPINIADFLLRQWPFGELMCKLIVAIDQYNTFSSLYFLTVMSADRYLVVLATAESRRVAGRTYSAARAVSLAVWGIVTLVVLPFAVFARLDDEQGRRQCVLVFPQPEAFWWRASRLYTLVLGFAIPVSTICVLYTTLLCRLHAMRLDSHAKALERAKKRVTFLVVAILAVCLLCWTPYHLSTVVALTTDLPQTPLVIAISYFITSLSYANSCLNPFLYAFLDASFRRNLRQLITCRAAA
# OX1R antag-1 – antagonists of human orexin 1 receptor; O43613; CHO/OX1R cells, Fluo-8 calcium fluorescence, orexin A; hit rate 0.43% among 330,000; inhibition, % at 5 µM; AID 434989;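 active = inhibition above its plate's threshold, mean inhibition of all tested compounds on the plate plus 3 SD, cut at about 37% in these data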;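 note: 0% = orexin A challenge wells and 100% = SB-334867-A antagonist wells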
# OX1R antag-2 – OX1R (human) antagonism. O43613. OX1R-expressing cells, FRET antagonist read-out. inhibition, % at 6.6 µM. hit rate 1.8% among 330,000. AID 485270; in the data active = inhibition mostly above about 38%, no sharp cut-off; inactive = mostly below about 40%;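 note: 0% = agonist challenge alone and 100% = reference antagonist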
# CHO parental Ca – counter-screen for OX1R antagonists: effect in parental CHO cells; hit rate 0.63% among 330,000; AID 463079; inhibition, % at 5.6 µM; parental CHO-K1, ATP-induced calcium, Fluo-8 fluorescence;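 active = inhibition above that plate's mean sample inhibition plus 3 SD, cut at about 26% in these data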;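 note: 0% = ATP-challenged DMSO wells and 100% = DMSO wells without ATP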
#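 Measured by: calcium-sensitive Fluo-8 fluorescence / Test system: CHO parental line / Controls: ATP-challenged DMSO wells low, unchallenged DMSO wells high / Measure: % inhibition / Compound: single nominal dose of 5.6 µM per compound / Replicates: single well per compound, no replicates / Reagent: ATP as calcium-mobilizing challenge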
# TAAR1 antag – human TAAR1 antagonism. CHO RD-HGA16 TAAR1, Fluo-8 calcium fluorescence, antagonist. inhibition, % at 3 µM. Q96RJ0. hit rate 1.5% among 360,000;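 active = inhibition above a per-plate cutoff, the mean inhibition of test compounds on that plate plus 3 SD, cut at about 49% in these data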;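 note: 0% = DMSO plus EC80 beta-PEA response and 100% = DMSO alone without agonist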
# Target sequence (Q96RJ0 whole entry, looked up): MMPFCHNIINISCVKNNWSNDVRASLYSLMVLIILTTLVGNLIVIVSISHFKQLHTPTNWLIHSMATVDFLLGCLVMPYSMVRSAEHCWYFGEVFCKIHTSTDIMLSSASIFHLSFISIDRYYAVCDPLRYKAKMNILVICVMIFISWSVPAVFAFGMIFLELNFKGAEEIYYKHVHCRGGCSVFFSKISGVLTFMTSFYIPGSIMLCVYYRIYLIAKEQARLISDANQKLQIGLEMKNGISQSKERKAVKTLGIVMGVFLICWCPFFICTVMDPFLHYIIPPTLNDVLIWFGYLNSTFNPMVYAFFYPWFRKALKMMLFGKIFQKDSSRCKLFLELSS
#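 Assay system: RD-HGA16 CHO cells with stable hTAAR1 and Gα16 / Reagent: EC80 β-phenethylamine stimulus / Doses: 3 µM, single point / Timing: dye loading 75 min at 37 °C, then 30 min room temperature / Measured by: Fluo-8 intracellular calcium dye fluorescence, real-time kinetic reads / Controls: vehicle wells and EC80 agonist wells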
# TAAR1 ag – agonists of human TAAR1. Q96RJ0. CHO RD-HGA16 TAAR1, Fluo-8 calcium fluorescence; vehicle wells 0%, saturating PEA agonist 100%. activation, % at 3 µM. hit rate 0.99% among 360,000;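 active = activation above the mean activation of all test compounds in the run plus 3 SD, cut at about 38% in these data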
#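 Signal – calcium-sensitive Fluo-8 signal, excitation 470-495, emission 515-575 nm · System – RD-HGA16 (CHO) cells co-expressing Gα16 and hTAAR1 · Incubation – 17-24 h seeding, 75 min 37 °C dye, 30 min RT · Compound dosing – 3 µM single concentration · Repeats – no replicates (n 1)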
# Active calls of the source: *; / = no result shown. Compounds with a hit are over-represented: about 4.6% of the library has one in this group of screens.
SMILES,GPR7 antagonist,OX1R antag-1,OX1R antag-2,CHO parental Ca,TAAR1 antag,TAAR1 ag
O=c1[nH]cc(S(=O)(=O)N2CCN(c3ccc(F)cc3)CC2)c(=O)[nH]1,/,/,/,/,-7.4,2.2
COc1ccccc1NC(=O)N1CCc2[nH]c3ccc(F)cc3c2C1,0.3,-23.1,34.9,-7.9,-9.8,42.9*
C[C@@H]1CN(c2ccc(N3CCNC[C@H]3C)cc2C#N)C[C@H](C)O1,/,/,/,/,-4.1,2.9
O=C(Nc1ccc(Cl)c(Cl)c1)OCCNC(=O)c1cccc(Cl)c1,4.7,28.2,66.5,40.0*,24.8,7.0
COc1ccccc1CCNC(=O)c1ccoc1C,12.2,-24.8,8.8,-14.2,16.0,39.9*
CCOC(=O)N1CCN(CC(O)COc2ccccc2C(C)C)CC1 (stereo not given),-8.6,-24.1,10.6,-26.8,8.4,7.1
Cc1nnsc1SCCNC(=O)Nc1ccc(Cl)cc1,-7.9,36.5*,18.9,40.5*,24.6,14.5
COc1ccc([N+](=O)[O-])cc1NC(=O)CSc1ccc2ccccc2c1,1.3,-3.1,61.1*,23.6,21.5,0.5
Cc1cccc(N=C2NC(=O)c3cc([N+](=O)[O-])ccc32)c1,-3.8,0.3,69.7*,-6.5,13.2,-0.8
COc1ccc(N2CCN(CCNS(=O)(=O)c3cccc4nsnc34)CC2)cc1,-5.4,/,/,/,9.2,5.1
O=C(Nc1nnc(-c2ccccc2)s1)c1ccccc1O,-20.9,-0.6,23.1,-3.3,-13.8,31.5
Cc1nnc(SCC(=O)Nc2cccc(S(=O)(=O)N3CCCC3)c2)n1C1CC1,/,/,/,/,-15.5,1.2
Cc1ccc(S(=O)(=O)N(C)c2cccc3c2S(=O)(=O)N([C@H](C)c2ccccc2)C[C@@H](COCc2ccccc2)O3)cc1,/,/,/,/,8.0,0.5
Cn1c(Cc2ccccc2)nnc1SCC(=O)NC1CC1,3.1,-13.3,-5.1,-9.0,-4.6,-2.6
CCOC(=O)C1CCCN(C(=O)COc2ccccc2O)C1 (stereo not given),-10.3,-10.4,7.1,-16.8,31.4,43.2*
Cc1ccnc(NC(=O)c2cccc(NC(=O)c3ccc(Cl)cc3)c2)c1,/,/,/,/,44.1,8.7
O=C(NCc1ccc(C(F)(F)F)cc1)c1ccc2c(c1)S(=O)(=O)c1ccccc1C2=O,/,-18.1,19.6,-1.2,-0.4,13.2
CCN(CC)C(=O)c1cccc(-c2csc(C(C)(NC(C)=O)c3ccc(OC)cc3)n2)c1 (stereo not given),/,/,/,/,-8.6,-0.1
O=C(Nc1ccccc1Cc1ccccc1)c1ccccc1NS(=O)(=O)c1ccc(Cl)s1,18.2,28.1,77.3*,23.6,33.3,4.2
CCOC(=O)c1c(C)oc2c1c(C(c1ccccc1)N1CCOCC1)c(O)c1ccccc12 (stereo not given),-20.3,-13.6,61.7*,-24.2,-9.0,16.9
O=C(NCc1ccc(F)cc1)C1CCCN(S(=O)(=O)c2cccc3nsnc23)C1 (stereo not given),-3.5,-19.5,34.8,5.6,8.3,8.9
COC(=O)c1sc2nc(C)cc(C)c2c1N,-1.7,-8.8,16.1,-10.3,1.7,3.3
Cc1ccc[n+](CC(=O)Nc2cc(C(F)(F)F)ccc2Cl)c1,-2.1,4.8,20.6,7.3,0.4,13.1
COc1ccc(C(=O)NCc2nnc(SCC(=O)N3CCc4ccccc43)o2)cc1OC,-9.9,-16.9,7.4,-14.7,8.5,5.6
COCCn1c(SCC(=O)N2CCc3ccccc3C2)nc2ccccc2c1=O,1.9,-3.9,72.0*,-15.8,19.5,3.4
SMILES,GPR7 antagonist,OX1R antag-1,OX1R antag-2,CHO parental Ca,TAAR1 antag,TAAR1 ag
O=C(Nc1ccc(F)cc1)C1CCCN1S(=O)(=O)c1cccc2nsnc12 (stereo not given),-0.4,24.9,75.4*,-1.6,-10.9,0.2
CC(=O)N1CCC(c2nc3ccccc3n2C(C)C(=O)NCc2ccccc2)CC1 (stereo not given),/,/,/,/,-18.3,4.2
CCCCCC(=O)NNC(=S)NC(=O)c1ccc([N+](=O)[O-])cc1,-4.0,-20.1,69.7*,-6.6,-4.7,8.8
Nc1nc(-c2ccccc2)cc(N2CCCCC2)n1,13.9*,-30.7,23.4,-17.8,6.4,5.7
COc1ccccc1-c1oc2ccccc2c1C#CC1(N)CCCCC1,/,5.8,4.2,4.0,7.8,38.2*
CC(=O)c1ccc(S(=O)(=O)N2CCN(CC(=O)Nc3ccnn3C3CCCC3)CC2)cc1,/,/,/,/,8.2,-3.7
COc1ccccc1N1CCN(C(=O)c2cc(S(=O)(=O)N3CCCCC3)ccc2C)CC1,/,-17.7,6.1,-24.5,24.3,11.4
COc1ccc([C@H]2CC(=O)C=C(c3ccc(F)cc3OCc3ccccc3)C2)cc1,/,28.7,-1.1,-0.5,52.1*,17.2
CC(c1ccccc1)N1C(=O)c2ccc(C(=O)Nc3ccccc3C(=O)O)cc2C1=O (stereo not given),-7.5,-12.8,69.8*,-1.6,-29.8,-0.1
COc1cccc(-c2cc(C(F)(F)F)n3ncc(C(=O)O)c3n2)c1,2.3,-24.4,51.0*,-5.3,-6.4,2.6
CCN(CC)c1ccc(C(=O)N/N=C/c2ccccc2OC(F)F)cc1,-1.5,14.4,74.3*,-25.4,26.8,-1.6
O=C(Nc1ccccc1)c1snc2c(=O)[nH]cnc12,-1.3,-25.2,74.4*,-16.0,1.6,0.8
Cc1ccc(N/C(SCc2ccccc2C)=C(/C#N)C(=O)NCc2ccco2)cc1C,-6.3,-11.1,14.1,-22.5,63.5*,-0.3
CCOc1ncccc1C(=O)Nc1ccc(C)c(S(=O)(=O)N2CCCCCC2)c1,/,54.9*,4.0,34.4*,39.5,3.6
COc1ccc(OC)c(CN(CC(C)C)S(=O)(=O)c2ccccc2Br)c1,/,/,/,/,30.9,2.4
O=C(CCNC(=O)c1ccc(Br)cc1)NNC(=O)c1ccccc1,/,3.4,-0.1,-5.9,-10.8,40.4*
Cc1ccc(NC(=O)c2ccc(C)cc2)cc1,/,-1.8,31.3,-11.9,-6.7,2.5
COc1cc(C(=O)Nc2ccc([N+](=O)[O-])cn2)cc(OC)c1OC,-7.2,-18.5,17.1,-2.0,-16.8,0.8
CCc1cc2c(nc1CC)CCCN2CCOC,/,/,/,/,-0.9,0.6
COc1ccc(CC(=O)O/N=C(\N)Cc2cccc3ccccc23)cc1,-12.6,-6.8,15.6,-12.1,11.5,29.1
CC1=C(C(=O)NC2CCCc3c2cnn3-c2cccc(C)c2C)OCCO1 (stereo not given),-3.3,14.9,67.3*,13.7,22.7,1.6
Cc1cc(=O)oc2c3c(cc(OCC(=O)NCc4ccncc4)c12)OC(C)(C)CC3,8.9,-7.6,22.4,-11.6,-2.9,4.6
O=C(NNC(=S)NC(=O)c1ccccc1[N+](=O)[O-])c1ccccc1[N+](=O)[O-],-5.9,0.0,14.7,-5.7,-5.2,-0.5
CCc1ccc(CN2CCN(C(=O)c3ccco3)CC2)cc1,-2.3,0.7,8.0,-6.2,-4.2,-0.2
COC(=O)CSc1nc2c(c(-c3ccco3)c1C#N)CCCC2,-7.9,-31.9,39.8,-25.5,/,/
